In ChEMBL document CHEMBL4229344 (Eur J Med Chem, 2018) one finds Activity data, which are given here for 1 compound.

Active and inactive are the calls of the source. The calls are words filed in the database; no cut-off is given here.

The target of experiment [1] is Serine/threonine-protein kinase 32A (Homo sapiens) (UniProt Q8WU08). The experiment can be described thus: Binding affinity to wild-type human full length YANK1 (M1 to L396 residues) expressed in mammalian expression system assessed as residual binding level at 1 uM by Kinomescan method relative to control. The method in brief:
(§1)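 Single-concentration KINOMEscan (DiscoverX) binding screen at 1 μM against a panel of 468 purified kinases and mutants. The read-out is binding relative to control.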

In experiment [2] the target is Serine/threonine-protein kinase PRP4 homolog (Homo sapiens) (UniProt Q13523). Put plainly: Binding affinity to wild-type human partial length PRP4 (D657 to I1007 residues) expressed in bacterial expression system assessed as residual binding level at 1 uM by Kinomescan method relative to control.
Experiment [3] has as its target Dual serine/threonine and tyrosine protein kinase (Homo sapiens) (UniProt Q6XUX3). Put plainly: Binding affinity to wild-type human full length RIPK5 (M1 to T929 residues) expressed in mammalian expression system assessed as residual binding level at 1 uM by Kinomescan method relative to control. In outline:
as §1

The target of experiment [4] is Mitogen-activated protein kinase kinase kinase 13 (Homo sapiens) (UniProt O43283). Put plainly: Binding affinity to wild-type human full length LZK (M1 to W966 residues) expressed in mammalian expression system assessed as residual binding level at 1 uM by Kinomescan method relative to control. In outline: (§2)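 Single-concentration (1 μM) competition-binding screen run by KINOMEscan against a panel of 468 purified kinases and mutants. The read-out is the relative binding activity of the test compound to each kinase.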

In experiment [5] the target is Tyrosine-protein kinase ABL1 (Homo sapiens, UniProt P00519). Put plainly: Binding affinity to wild-type human phosphorylated ABL1 (S229 to K512 residues) expressed in mammalian expression system assessed as residual binding level at 1 uM by Kinomescan method relative to control.
Experiment [6] deals with Proto-oncogene tyrosine-protein kinase Src (Homo sapiens) (UniProt P12931). The experiment can be described thus: Binding affinity to wild-type human partial length SRC (L240 to L536 residues) expressed in bacterial expression system assessed as residual binding level at 1 uM by Kinomescan method relative to control.
The target of experiment [7] is Epidermal growth factor receptor (Homo sapiens) (UniProt P00533). The experiment can be described thus: Binding affinity to wild-type human partial length EGFR (R669 to V1011 residues) expressed in bacterial expression system assessed as residual binding level at 1 uM by Kinomescan method relative to control.
The target in experiment [8] is Serine/threonine-protein kinase tousled-like 2 (Homo sapiens) (UniProt Q86UE8). The experiment can be described thus: Binding affinity to wild-type human partial length TLK2 (E424 to N749 residues) expressed in bacterial expression system assessed as residual binding level at 1 uM by Kinomescan method relative to control.
Experiment [9] concerns the target Dual specificity mitogen-activated protein kinase kinase 3 (Homo sapiens) (UniProt P46734). The experiment can be described thus: Binding affinity to wild-type human full length MEK3 (M1 to S318 residues) expressed in mammalian expression system assessed as residual binding level at 1 uM by Kinomescan method relative to control. In outline: as §1
Experiment [10] deals with Receptor-type tyrosine-protein kinase FLT3 (Homo sapiens) (UniProt P36888). Put plainly: Binding affinity to wild-type human partial length autoinhibited FLT3 (H564 to Y969 residues) expressed in mammalian expression system assessed as residual binding level at 1 uM by Kinomescan method relative to control.
The subject of experiment [11] is Mast/stem cell growth factor receptor Kit (Homo sapiens), P10721 [L576P]. Put plainly: Binding affinity to human partial length KIT L576P mutant (Y545 to D952 residues) expressed in bacterial expression system assessed as residual binding level at 1 uM by Kinomescan method relative to control. In outline:
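Kinome-wide single-concentration binding screen (KINOMEscan) at 1 μM against a panel of 468 purified kinases and mutants. Read-out is relative binding of each kinase compared with control. Selectivity across the panel was summarised as an S(10) score.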

Experiment [12] deals with STE20/SPS1-related proline-alanine-rich protein kinase (Homo sapiens) (UniProt Q9UEW8). Put plainly: Binding affinity to wild-type human partial length STK39 (P43 to I357 residues) expressed in mammalian expression system assessed as residual binding level at 1 uM by Kinomescan method relative to control.
Experiment [13] concerns the target Tyrosine-protein kinase JAK2 (Homo sapiens) (UniProt O60674). The experiment can be described thus: Binding affinity to wild-type human partial length JAK2 JH1 catalytic domain (A829 to G1132 residues) expressed in mammalian expression system assessed as residual binding level at 1 uM by Kinomescan method relative to control.
Experiment [14] has as its target Cyclin-dependent kinase 11B (Homo sapiens) (UniProt P21127). The experiment can be described thus: Binding affinity to wild-type human partial length CDC2L1 (P353 to G692 residues) expressed in bacterial expression system assessed as residual binding level at 1 uM by Kinomescan method relative to control. The method in brief:
(§3)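 Kinome-wide competition binding screen against a panel of 468 purified kinases/mutants, with the test compound at a single concentration of 1 μM. Read-out is the relative binding activity of each kinase in the presence of compound.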

For experiment [15], the target named is Myosin-IIIa (Homo sapiens) (UniProt Q8NEV4). The experiment can be described thus: Binding affinity to wild-type human partial length MYO3A (M1 to K338 residues) expressed in bacterial expression system assessed as residual binding level at 1 uM by Kinomescan method relative to control. In outline: as §3
For experiment [16], the target named is Activin receptor type-1B (Homo sapiens) (UniProt P36896). The experiment can be described thus: Binding affinity to wild-type human ACVR1B (S187 to I505 residues) expressed in bacterial expression system assessed as residual binding level at 1 uM by Kinomescan method relative to control. The method in brief:
as §2

In the next experiment the test system is NCI-H1703. Put plainly: Induction of apoptosis in human NCI-H1703 cells assessed as cleaved PARP expression level after 72 hrs in presence of PDGF-AA by Western blot analysis. It counts as functional, cell-based. In outline: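 Cells exposed to compound or DMSO for the stated periods, then lysed and immunoblotted for PARP and caspase-3 cleavage, with β-actin as loading control. NCI-H1703 stimulation used PDGF AA at 100 ng/mL.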

Experiment [17] has as its target Serine/threonine-protein kinase NIM1 (Homo sapiens) (UniProt Q8IY84). The experiment can be described thus: Binding affinity to wild-type human partial length NIM1 (Q44 to N355 residues) expressed in mammalian expression system assessed as residual binding level at 1 uM by Kinomescan method relative to control.
For the next experiment, the system named is EOL1. Put plainly: Antitumor activity against human EOL-1 cells engrafted in ip dosed NOD-SCID mouse assessed as reduction of cell density in bone marrow administered 3 weeks post cell inoculation by FACS analysis. In kind it is functional, organism-based. The method in brief:
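Daily i.p. dosing started 3 weeks after inoculation at 7.5, 15 or 30 mg/kg/day. Mice monitored daily and euthanized when moribund or at hind-limb paralysis. Bone marrow cells, after red-cell lysis, stained with PE anti-HLA-ABC and counted by flow cytometry.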
On the technique in general: Flow cytometry measures light scatter and fluorescence of single cells or particles in a stream.

The target of experiment [18] is LIM domain kinase 1 (Homo sapiens) (UniProt P53667). Put plainly: Binding affinity to wild-type human full length LIMK1 (M1 to D647 residues) expressed in bacterial expression system assessed as residual binding level at 1 uM by Kinomescan method relative to control. In outline:
as §2

Chain of Dual specificity mitogen-activated protein kinase kinase 3 (Homo sapiens) (P46734 whole entry, the tested form may be a part): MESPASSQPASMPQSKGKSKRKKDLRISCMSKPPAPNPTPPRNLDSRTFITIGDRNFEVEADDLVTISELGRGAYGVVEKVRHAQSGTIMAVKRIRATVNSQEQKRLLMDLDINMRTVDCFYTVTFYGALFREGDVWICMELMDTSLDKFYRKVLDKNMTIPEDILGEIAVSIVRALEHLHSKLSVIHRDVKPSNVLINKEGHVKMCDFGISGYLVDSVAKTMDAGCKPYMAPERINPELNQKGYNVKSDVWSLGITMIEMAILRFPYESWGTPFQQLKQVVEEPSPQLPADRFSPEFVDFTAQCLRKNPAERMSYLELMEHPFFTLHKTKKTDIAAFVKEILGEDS
Chain of Epidermal growth factor receptor (Homo sapiens) (P00533 whole entry, the tested form may be a part): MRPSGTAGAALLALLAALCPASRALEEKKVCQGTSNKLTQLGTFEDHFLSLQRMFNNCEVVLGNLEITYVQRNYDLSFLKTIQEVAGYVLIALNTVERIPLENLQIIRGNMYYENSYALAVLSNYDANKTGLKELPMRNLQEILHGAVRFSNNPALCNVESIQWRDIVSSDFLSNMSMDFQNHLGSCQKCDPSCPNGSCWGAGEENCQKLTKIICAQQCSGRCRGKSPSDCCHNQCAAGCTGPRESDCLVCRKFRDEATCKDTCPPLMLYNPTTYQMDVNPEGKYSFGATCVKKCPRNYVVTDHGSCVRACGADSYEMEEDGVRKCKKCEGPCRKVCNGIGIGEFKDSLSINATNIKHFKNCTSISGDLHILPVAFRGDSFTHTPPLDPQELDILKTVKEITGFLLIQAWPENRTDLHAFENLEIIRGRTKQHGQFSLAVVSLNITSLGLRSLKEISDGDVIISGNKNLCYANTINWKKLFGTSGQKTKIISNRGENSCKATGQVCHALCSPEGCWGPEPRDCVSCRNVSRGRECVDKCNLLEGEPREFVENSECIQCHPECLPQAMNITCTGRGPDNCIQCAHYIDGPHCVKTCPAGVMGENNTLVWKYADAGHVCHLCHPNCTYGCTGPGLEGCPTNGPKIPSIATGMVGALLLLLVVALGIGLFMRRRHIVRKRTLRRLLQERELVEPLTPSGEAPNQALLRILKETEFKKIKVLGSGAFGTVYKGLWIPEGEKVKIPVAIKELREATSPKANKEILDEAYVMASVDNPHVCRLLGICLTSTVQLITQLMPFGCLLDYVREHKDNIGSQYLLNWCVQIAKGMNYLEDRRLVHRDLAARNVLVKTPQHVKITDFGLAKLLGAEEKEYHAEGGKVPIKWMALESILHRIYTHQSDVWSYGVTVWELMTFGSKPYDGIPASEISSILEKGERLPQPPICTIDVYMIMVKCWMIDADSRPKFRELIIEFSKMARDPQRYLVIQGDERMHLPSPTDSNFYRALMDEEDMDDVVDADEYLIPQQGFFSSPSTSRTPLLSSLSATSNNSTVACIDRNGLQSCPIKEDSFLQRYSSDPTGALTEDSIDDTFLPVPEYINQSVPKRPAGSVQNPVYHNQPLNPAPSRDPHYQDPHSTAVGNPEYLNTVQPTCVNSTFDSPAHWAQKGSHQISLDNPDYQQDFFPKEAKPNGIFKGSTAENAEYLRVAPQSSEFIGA
Chain of Myosin-IIIa (Homo sapiens) (Q8NEV4 whole entry, the tested form may be a part): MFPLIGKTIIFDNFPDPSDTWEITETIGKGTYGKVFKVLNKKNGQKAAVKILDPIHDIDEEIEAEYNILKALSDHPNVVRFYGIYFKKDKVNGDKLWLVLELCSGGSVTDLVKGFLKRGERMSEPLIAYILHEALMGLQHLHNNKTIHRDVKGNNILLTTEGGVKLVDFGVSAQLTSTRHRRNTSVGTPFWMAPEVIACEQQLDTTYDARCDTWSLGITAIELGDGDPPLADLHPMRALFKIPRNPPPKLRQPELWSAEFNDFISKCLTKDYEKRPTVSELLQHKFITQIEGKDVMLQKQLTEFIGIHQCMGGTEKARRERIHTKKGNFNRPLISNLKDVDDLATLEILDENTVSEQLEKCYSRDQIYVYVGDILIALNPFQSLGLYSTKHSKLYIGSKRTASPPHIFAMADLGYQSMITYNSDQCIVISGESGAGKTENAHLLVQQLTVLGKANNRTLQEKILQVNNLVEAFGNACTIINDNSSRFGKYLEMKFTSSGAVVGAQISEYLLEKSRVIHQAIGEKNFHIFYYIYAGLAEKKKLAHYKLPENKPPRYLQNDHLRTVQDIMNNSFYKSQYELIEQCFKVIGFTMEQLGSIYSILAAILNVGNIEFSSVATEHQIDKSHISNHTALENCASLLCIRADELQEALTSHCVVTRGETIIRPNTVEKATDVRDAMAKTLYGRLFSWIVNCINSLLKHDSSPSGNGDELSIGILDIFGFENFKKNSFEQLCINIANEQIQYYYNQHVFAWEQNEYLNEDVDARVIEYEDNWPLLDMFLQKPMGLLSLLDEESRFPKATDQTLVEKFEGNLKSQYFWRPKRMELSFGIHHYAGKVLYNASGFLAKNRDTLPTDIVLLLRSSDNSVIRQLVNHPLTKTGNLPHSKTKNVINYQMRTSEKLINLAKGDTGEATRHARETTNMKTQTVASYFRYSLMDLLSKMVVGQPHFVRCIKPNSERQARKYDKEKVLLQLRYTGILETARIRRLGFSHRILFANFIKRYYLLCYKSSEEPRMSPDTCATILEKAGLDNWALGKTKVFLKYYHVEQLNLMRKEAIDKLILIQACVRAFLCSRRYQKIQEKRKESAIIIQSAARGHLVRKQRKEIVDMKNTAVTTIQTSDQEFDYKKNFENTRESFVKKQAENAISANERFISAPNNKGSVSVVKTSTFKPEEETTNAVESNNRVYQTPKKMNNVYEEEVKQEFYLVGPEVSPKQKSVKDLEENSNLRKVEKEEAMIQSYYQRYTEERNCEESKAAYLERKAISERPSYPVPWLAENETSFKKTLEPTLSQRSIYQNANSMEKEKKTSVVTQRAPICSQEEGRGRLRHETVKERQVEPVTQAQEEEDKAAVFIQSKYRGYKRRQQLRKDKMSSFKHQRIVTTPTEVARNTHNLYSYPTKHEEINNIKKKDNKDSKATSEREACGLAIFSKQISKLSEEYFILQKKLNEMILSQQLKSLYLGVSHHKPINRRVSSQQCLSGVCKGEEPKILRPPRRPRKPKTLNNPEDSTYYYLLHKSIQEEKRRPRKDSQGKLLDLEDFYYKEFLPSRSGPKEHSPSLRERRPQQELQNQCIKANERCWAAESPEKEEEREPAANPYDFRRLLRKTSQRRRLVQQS
Chain of Serine/threonine-protein kinase NIM1 (Homo sapiens) (Q8IY84 whole entry, the tested form may be a part): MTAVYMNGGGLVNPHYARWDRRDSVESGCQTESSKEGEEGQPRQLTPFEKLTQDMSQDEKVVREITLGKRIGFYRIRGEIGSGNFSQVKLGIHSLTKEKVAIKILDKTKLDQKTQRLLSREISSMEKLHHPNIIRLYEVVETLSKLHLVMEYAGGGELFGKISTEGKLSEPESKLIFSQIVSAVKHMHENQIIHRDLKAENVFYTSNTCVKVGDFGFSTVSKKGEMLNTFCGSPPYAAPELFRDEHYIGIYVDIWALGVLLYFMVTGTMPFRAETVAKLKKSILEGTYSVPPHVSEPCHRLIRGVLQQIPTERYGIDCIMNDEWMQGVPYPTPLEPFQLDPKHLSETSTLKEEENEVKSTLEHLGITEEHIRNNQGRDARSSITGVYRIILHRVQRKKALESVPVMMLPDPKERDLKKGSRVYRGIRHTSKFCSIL
Chain of Cyclin-dependent kinase 11B (Homo sapiens) (P21127 whole entry, the tested form may be a part): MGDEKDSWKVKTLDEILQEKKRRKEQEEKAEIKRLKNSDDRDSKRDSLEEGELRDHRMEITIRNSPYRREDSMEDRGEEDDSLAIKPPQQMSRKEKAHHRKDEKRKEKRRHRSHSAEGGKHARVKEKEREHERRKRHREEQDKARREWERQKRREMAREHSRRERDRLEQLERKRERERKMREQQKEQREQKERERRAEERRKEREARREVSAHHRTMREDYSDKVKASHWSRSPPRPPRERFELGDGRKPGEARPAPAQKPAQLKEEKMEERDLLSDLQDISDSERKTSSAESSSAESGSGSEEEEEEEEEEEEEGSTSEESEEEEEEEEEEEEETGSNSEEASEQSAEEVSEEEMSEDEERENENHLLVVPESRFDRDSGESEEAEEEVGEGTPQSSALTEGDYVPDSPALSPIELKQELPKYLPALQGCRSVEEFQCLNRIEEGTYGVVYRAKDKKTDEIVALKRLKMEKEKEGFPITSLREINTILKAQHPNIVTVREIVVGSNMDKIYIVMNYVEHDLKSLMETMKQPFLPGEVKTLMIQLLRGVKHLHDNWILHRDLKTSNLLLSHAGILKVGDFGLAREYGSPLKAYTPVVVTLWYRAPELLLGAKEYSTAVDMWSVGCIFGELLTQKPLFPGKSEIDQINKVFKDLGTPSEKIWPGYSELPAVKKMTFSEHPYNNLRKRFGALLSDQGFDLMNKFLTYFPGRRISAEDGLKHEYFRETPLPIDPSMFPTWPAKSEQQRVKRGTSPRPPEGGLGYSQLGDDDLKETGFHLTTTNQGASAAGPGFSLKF
Chain of Proto-oncogene tyrosine-protein kinase Src (Homo sapiens) (P12931 2-536 limits assumed): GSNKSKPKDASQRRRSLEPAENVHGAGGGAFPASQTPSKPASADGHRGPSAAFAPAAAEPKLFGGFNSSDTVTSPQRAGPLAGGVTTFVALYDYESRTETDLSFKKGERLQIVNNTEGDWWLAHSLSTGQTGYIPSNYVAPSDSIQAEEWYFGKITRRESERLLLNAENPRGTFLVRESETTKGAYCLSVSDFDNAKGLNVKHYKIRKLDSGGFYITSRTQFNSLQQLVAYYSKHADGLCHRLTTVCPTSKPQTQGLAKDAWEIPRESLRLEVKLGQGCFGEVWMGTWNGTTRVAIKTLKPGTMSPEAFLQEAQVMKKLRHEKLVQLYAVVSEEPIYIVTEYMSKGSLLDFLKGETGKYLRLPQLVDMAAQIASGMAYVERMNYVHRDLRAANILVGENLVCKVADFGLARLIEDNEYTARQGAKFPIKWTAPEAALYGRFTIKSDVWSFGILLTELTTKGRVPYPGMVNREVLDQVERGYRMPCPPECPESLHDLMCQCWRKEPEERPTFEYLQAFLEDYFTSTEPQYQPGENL

With `Cc1ccc(NC(=O)c2ccc(CN(CCN(C)C)C(=O)c3cccnc3)cc2)cc1Nc1nccc(-c2cccnc2)n1`, the Activity in experiment [1] is 100%; in [2], 100%; in [3], 81%; in experiment [4], 100%; in experiment [5], 73%; in experiment [6], 100%. The Activity came out at 73% in [7]; 95% in experiment [8]; 98% in [9]; 100% in experiment [10]; 0.6% in [11]; 90% in [12]. Moreover, the Activity in [13] is 95%; in [14] it was 91%; in experiment [15], 92%; in experiment [16] it was 100%; in experiment [17] it was 100%; with EOL1 it was “Dose-dependent effect”. Further, in experiment [18], the Activity is 100%. Also, the outcome in the experiment on NCI-H1703 was Active.
